This note sets out measurements from ChEMBL document CHEMBL1155929, “3-(4-(6-Fluoroalkoxy-3,4-dihydroisoquinoline-2(1H)-yl)cyclohexyl)-1H-indole-5-carbonitriles for SERT imaging: chemical synthesis, evaluation in vitro and radiofluorination” (Bioorg Med Chem Lett, 2008).

For series [1], the target named is T1, Sodium-dependent serotonin transporter (Homo sapiens, UniProt P31645). Briefly: biochemical. Type of series: cell-based, HEK293.
Target sequence in this assay (P31645 whole entry): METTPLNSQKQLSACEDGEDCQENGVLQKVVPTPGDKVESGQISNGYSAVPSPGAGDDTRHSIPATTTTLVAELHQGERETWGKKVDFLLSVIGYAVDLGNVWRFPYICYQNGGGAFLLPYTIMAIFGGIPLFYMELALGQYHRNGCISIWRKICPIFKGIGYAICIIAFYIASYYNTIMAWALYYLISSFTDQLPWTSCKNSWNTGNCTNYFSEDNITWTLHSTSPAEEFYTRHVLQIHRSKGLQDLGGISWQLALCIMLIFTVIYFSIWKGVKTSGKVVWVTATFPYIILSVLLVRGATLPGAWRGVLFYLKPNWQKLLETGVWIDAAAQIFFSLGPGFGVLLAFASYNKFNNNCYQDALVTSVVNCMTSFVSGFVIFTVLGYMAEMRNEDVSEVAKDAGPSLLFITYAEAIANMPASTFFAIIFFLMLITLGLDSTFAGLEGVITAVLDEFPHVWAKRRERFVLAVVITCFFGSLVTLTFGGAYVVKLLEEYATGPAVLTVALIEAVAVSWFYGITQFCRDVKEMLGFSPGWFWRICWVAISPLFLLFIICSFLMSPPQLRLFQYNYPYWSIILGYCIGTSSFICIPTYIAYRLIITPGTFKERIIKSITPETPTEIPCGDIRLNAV
The target in series [2] is T1, Sodium-dependent serotonin transporter. Briefly: Ratio of Ki for displacement of [3H]paroxetine to displacement of [3H]citalopram from human SERT expressed in […] cells. The format is cell-based. On the technique in general: Loss of bound radioactivity is the signal in a displacement assay; it reports binding, not function.
Target sequence in this assay (P31645 whole entry, looked up): as the sequence (P31645 whole entry) above
In series [3] the target is T2, 5-hydroxytryptamine receptor 1A (Rattus norvegicus, UniProt P19327).
T2 sequence (P19327 whole entry): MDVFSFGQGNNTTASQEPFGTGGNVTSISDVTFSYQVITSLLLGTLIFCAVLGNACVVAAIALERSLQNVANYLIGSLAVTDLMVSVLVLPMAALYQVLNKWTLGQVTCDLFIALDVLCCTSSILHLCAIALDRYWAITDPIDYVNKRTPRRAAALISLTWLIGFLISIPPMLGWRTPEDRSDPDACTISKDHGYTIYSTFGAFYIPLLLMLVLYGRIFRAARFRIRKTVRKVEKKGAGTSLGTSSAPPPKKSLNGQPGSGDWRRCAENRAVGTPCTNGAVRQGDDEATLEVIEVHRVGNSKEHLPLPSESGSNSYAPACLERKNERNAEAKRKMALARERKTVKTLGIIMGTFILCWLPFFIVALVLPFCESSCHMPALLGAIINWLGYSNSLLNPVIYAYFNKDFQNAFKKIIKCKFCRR
In words: Displacement of [3H]8-OH-DPAT from 5HT1A receptor in rat cortical membrane. Type of series: cell membranes. The procedure, abridged:
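Rat cortical membrane homogenate diluted in 50 mM Tris-HCl pH 7.4, 4 mM CaCl2, 0.1% ascorbic acid. Incubated with 0.3 nM [3H]-8-OH-DPAT and 6-12 test concentrations at 21 °C for 60 min. Nonspecific binding defined with 10 µM serotonin hydrochloride. IC50 from triplicates per experiment, at least three independent experiments; Ki calculated.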

In series [4] the target is Sodium-dependent dopamine transporter (Homo sapiens, UniProt Q01959). Briefly: Displacement of [3H]WIN-35428 from human DAT expressed in HEK293 cells. Type of series: cell-based. In outline: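 Homogenate of HEK293 cells stably expressing hDAT, in 50 mM Tris-HCl pH 7.4, 100 mM NaCl. Incubated with 0.5 nM [3H]WIN35,428 (KD 24.1 nM) and 6-12 test concentrations on ice for 120 min. Nonspecific binding with 10 µM GBR12909. IC50 from triplicates per experiment; Ki calculated.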

In series [5] the target is T1, Sodium-dependent serotonin transporter. Briefly: biochemical. Type of series: cell-based, HEK293. This is another data set of the same source.
Target sequence in this assay (P31645 whole entry): as the sequence (P31645 whole entry) above
Series [6] addresses Sodium-dependent noradrenaline transporter (Homo sapiens, UniProt P23975). Briefly: Displacement of [3H]nisoxetine from human NET expressed in HEK293 cells. The format is cell-based. In outline:
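Homogenate of HEK293 cells stably expressing hNET, in 50 mM Tris-HCl pH 7.4, 120 mM NaCl, 5 mM KCl. Incubated with 0.5 nM [3H]nisoxetine (KD 6.77 nM) and 6-12 test concentrations at 21 °C for 60 min. Nonspecific binding with 100 µM protriptyline. IC50 from triplicates per experiment; Ki calculated.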

Series [7] is described as follows: Partition coefficient, log D at pH 7.2 to 7.4 by HPLC Multisorb. To be noted: octanol/water. Type of series: physicochemical. In outline: (§1)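 HPLC log D on Multisorb RP18-7 or Supelcosil ABZ+ Plus columns. Gradient from 5% MeCN + 20 mM ammonium acetate to 80% MeCN + 20 mM ammonium acetate over 55 min at 1 ml/min. n ≥ 3 per standard or sample.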
The nature of series [8]: Protein binding in rat plasma by acetonitrile precipitation. Type of series: ADME, cell-free. To be noted: read-out: PB (converted). The procedure, abridged: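 18F tracer incubated in freshly isolated rat plasma (protein 95 mg/ml) for 30 min at 37 °C. Protein precipitated with MeCN and extracted twice. Centrifuged at 2000g for 30 min at room temperature; n = 3.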
Series [9] is described as follows: Stability in aqueous sodium hydroxide at 80 degC after 30 mins. To be noted: buffer, 0.5 h. The format is physicochemical. In outline: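 18F tracer held in 0.1 or 1.3 M aqueous NaOH at 80 °C. Analysed by radio-HPLC and TLC.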
The next series concerns Cortex. Briefly: Stability in rat cortex at pH 7.2 to 7.4 after 120 mins. Type of series: ADME, tissue-based. To be noted: buffer, pH 7.2, 2 h. In outline: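 18F tracer incubated at 37 °C in rat cortex homogenate in Tris-HCl, pH 7.2–7.4, for up to 120 min. Sampled every 30 min and analysed by radio-HPLC and TLC.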
A short description of series [10]: Partition coefficient, log D at pH 7.2 to 7.4 by HPLC Supelcosil. Type of series: physicochemical. To be noted: octanol/water. In outline: as §1
Series [11] is described as follows: Partition coefficient, log D in phosphate buffer at pH 7.2 to 7.4 by extractive method. The format is physicochemical. To be noted: octanol/water. The procedure, abridged: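 Batch n-octanol–buffer extraction of the 18F-labelled tracer. Buffers were 50 mM Sørensen phosphate pH 7.2, Dulbecco's PBS pH 7.2, and 30 mM Tris-HCl pH 7.4. n = 3 per buffer system.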

Sodium-dependent dopamine transporter, sequence (Q01959 whole entry): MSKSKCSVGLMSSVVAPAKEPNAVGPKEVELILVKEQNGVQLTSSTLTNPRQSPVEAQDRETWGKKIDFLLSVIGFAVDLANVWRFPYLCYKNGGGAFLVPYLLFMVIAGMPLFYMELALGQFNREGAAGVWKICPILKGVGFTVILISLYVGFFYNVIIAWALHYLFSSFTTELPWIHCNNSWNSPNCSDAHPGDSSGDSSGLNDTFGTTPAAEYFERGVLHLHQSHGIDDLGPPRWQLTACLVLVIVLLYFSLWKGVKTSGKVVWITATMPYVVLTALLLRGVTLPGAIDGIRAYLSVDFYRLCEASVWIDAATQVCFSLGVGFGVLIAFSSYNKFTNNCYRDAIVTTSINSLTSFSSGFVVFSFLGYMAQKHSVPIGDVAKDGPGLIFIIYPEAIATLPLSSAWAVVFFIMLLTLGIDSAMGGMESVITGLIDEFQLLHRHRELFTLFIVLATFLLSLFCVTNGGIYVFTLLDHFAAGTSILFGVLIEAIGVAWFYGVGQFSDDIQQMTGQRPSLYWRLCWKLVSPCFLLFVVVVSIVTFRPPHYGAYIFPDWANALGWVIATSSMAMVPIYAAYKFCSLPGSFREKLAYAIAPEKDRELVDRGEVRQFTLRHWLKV
Sodium-dependent noradrenaline transporter, sequence (P23975 whole entry): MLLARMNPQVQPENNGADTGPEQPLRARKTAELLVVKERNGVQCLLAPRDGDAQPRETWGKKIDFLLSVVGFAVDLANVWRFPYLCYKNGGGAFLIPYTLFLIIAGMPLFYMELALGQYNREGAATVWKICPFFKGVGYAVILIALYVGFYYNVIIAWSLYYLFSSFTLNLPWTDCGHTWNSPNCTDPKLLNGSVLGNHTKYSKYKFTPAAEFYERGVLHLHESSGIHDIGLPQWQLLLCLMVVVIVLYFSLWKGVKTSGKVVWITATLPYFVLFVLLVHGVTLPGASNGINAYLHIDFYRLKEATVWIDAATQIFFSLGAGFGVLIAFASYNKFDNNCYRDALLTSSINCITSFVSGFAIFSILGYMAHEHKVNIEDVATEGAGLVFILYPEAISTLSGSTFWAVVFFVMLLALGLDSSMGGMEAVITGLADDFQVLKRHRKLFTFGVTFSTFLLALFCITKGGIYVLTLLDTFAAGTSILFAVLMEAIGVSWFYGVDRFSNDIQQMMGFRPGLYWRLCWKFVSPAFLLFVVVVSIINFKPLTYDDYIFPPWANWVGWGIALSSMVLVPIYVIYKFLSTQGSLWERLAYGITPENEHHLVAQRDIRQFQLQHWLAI

Consider `N#Cc1ccc2[nH]cc([C@H]3CC[C@@H](N4CCc5cc(OCCCF)ccc5C4)CC3)c2c1`, for which the Ki (usually a measure of affinity in units of concentration, obtained from inhibition or displacement) in [1] stood at 6.16 nM; in series [3], 5670 nM; in series [4], 366 nM; in [5], 914 nM; in [6] it was 772 nM. Besides, the fold change (FC) in series [2] worked out at 140.

Take `Cc1ccc(Sc2ccccc2CN(C)C)c(N)c1`: the Ki in series [1] is 0.73 nM; in series [5], 2.03 nM.

For the molecule `N#Cc1ccc2[nH]cc([C@H]3CC[C@H](N4CCc5cc(OCCCF)ccc5C4)CC3)c2c1`, the Ki turned out to be 327 nM in series [1]; 2860 nM in [3]; 343 nM in series [4]; 2310 nM in series [5]; 102 nM in [6]. Also, in series [2], the fold change (FC) stood at 7.1.

Turning to `COc1ccc2c(c1)CCN([C@H]1CC[C@@H](c3c[nH]c4ccc(C#N)cc43)CC1)C2`, the Ki in series [1] turned out to be 4.1 nM; in series [3], 13100 nM; in series [4], 370 nM; in series [5], 165 nM; in [6], 1020 nM. The fold change (FC) in series [2] turned out to be 40.2.

Consider `N#Cc1ccc2[nH]cc([C@H]3CC[C@H](N4CCc5ccccc5C4)CC3)c2c1`, for which the inhibitory constant (Ki) in [1] was 90.7 nM; in series [3] it was 2530 nM; in series [4], 309 nM; in series [5], 286 nM; in [6] it was 184 nM. For the same molecule, the fold change (FC) in series [2] amounted to 3.2.

Regarding `COc1ccc2c(c1)CCN([C@H]1CC[C@H](c3c[nH]c4ccc(C#N)cc43)CC1)C2`, the Ki was found to be 73.7 nM in series [1]; 267 nM in series [3]; 462 nM in [4]; 518 nM in series [5]; 96.7 nM in series [6]. For the same molecule, the fold change (FC) in series [2] was 7.

As for `N#Cc1ccc2[nH]cc([C@H]3CC[C@@H](N4CCc5ccccc5C4)CC3)c2c1`, the Ki in series [1] was 4.51 nM; in [3] it was over 1000 nM; in series [4], 424 nM; in series [5], 189 nM; in [6], 1430 nM. In addition, the fold change (FC) in series [2] was found to be 41.9.

Consider `N#Cc1ccc2[nH]cc([C@H]3CC[C@@H](N4CCc5cc(OCCC[18F])ccc5C4)CC3)c2c1`, for which the figures for the logD in series [7] and in series [11] were 3.27 and 2.47, respectively. Further, in [8], the fraction unbound was 0.973. Further, the Stability entry (in series [9]; in the series with Cortex) was “Stable” each time. Also, the chromatographic logD (as a rule, a lipophilicity value derived from retention on a column) in [10] was determined as 2.54.

As to `N#Cc1ccc2[nH]cc([C@H]3CC[C@H](N4CCc5cc(OCCC[18F])ccc5C4)CC3)c2c1`, the logD (as a rule, lipophilicity at a set pH, counting ionised and neutral species) is given as 3.27 in series [7] and 2.36 in series [11]. The Stability entry (in series [9]; with Cortex) was “Stable” throughout. Moreover, the chromatographic logD in series [10] worked out at 2.49.
